Data from ChEMBL document CHEMBL3259614, “Design, synthesis, and structure-activity relationship studies of novel fused heterocycles-linked triazoles with good activity and water solubility” (J Med Chem, 2014).
≈ marks a conversion by molar mass, not a printed value.

How the values were obtained:
[1] = tested on: Candida albicans; assay: Antimicrobial activity against Candida albicans SC5314 after 24 hrs by serial dilution method; format: functional; details: SC5314, 24 h
Summary of the method: (§1)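 Broth serial dilution MIC in 96-well plates following NCCLS/CLSI methods. Compounds were dissolved in DMSO and serially diluted in growth medium, with incubation at 35 °C. […] C. parapsilosis 22019 served as the quality-control strain in each assay.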

[2] = tested on: Candida albicans; assay: Antimicrobial activity against Candida albicans Y0109 after 24 hrs by serial dilution method; format: functional; details: Y0109, 24 h; summary of the method: as §1
[3] = tested on: Candida parapsilosis; assay: Antimicrobial activity against Candida parapsilosis 22019 after 24 hrs by serial dilution method; format: functional; details: Lodderomyces parapsilosis, 22019, 24 h; summary of the method: as §1
[4] = tested on: Cryptococcus neoformans; assay: Antimicrobial activity against Cryptococcus neoformans 32609 after 72 hrs by serial dilution method; format: functional; details: Cryptococcus neoformans, 32609, 72 h; summary of the method: as §1
[5] = tested on: Nakaseomyces glabratus; assay: Antimicrobial activity against Candida glabrata 537 after 24 hrs by serial dilution method; format: functional; details: Nakaseomyces glabratus, 537, 24 h; summary of the method: as §1
[6] = tested on: Aspergillus fumigatus; assay: Antimicrobial activity against Aspergillus fumigatus 7544 after 48 hrs by serial dilution method; format: functional; details: Aspergillus fumigatus, 7544, 48 h; summary of the method: as §1
[7] = tested on: Candida albicans; assay: Antimicrobial activity against fluconazole-resistant Candida albicans 100 after 24 hrs by serial dilution method; format: functional; details: Candida albicans, 100, 24 h
Summary of the method: (§2)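 Broth serial-dilution MIC in 96-well plates following NCCLS guidance. Compounds were dissolved in DMSO and serially diluted in growth medium. Clinical isolates came from a hospital collection. […] C. parapsilosis ATCC 22019 served as the quality-control strain in each assay.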

[8] = tested on: Candida albicans; assay: Antimicrobial activity against fluconazole-resistant Candida albicans 103 after 24 hrs by serial dilution method; format: functional; details: Candida albicans, 103, 24 h; summary of the method: as §2
[9] = tested on: Candida albicans; assay: Antimicrobial activity against fluconazole-resistant Candida albicans J18 after 24 hrs by serial dilution method; format: functional; details: J18, 24 h; summary of the method: as §2
[10] = tested on: Candida albicans; assay: Antimicrobial activity against fluconazole-resistant Candida albicans J28 after 24 hrs by serial dilution method; format: functional; details: J28, 24 h; summary of the method: as §2
[11] = tested on: Candida albicans; assay: Antimicrobial activity against fluconazole-resistant Candida albicans J38 after 24 hrs by serial dilution method; format: functional; details: J38, 24 h; summary of the method: as §2
[12] = tested on: Candida parapsilosis; assay: Ratio of voriconazole MIC to compound MIC for Candida parapsilosis 22019 after 24 hrs by serial dilution method; format: functional
[13] = tested on: Cryptococcus neoformans; assay: Ratio of voriconazole MIC to compound MIC for Cryptococcus neoformans 32609 after 72 hrs by serial dilution method; format: functional
[14] = tested on: Nakaseomyces glabratus; assay: Ratio of voriconazole MIC to compound MIC for Candida glabrata 537 after 24 hrs by serial dilution method; format: functional
[15] = tested on: Candida parapsilosis; assay: Ratio of ravuconazole MIC to compound MIC for Candida parapsilosis 22019 after 24 hrs by serial dilution method; format: functional
[16] = tested on: Cryptococcus neoformans; assay: Ratio of ravuconazole MIC to compound MIC for Cryptococcus neoformans 32609 after 72 hrs by serial dilution method; format: functional
[17] = tested on: Nakaseomyces glabratus; assay: Ratio of ravuconazole MIC to compound MIC for Candida glabrata 537 after 24 hrs by serial dilution method; format: functional
[18] = tested on: Candida albicans; assay: Ratio of fluconazole MIC to compound MIC for fluconazole-resistant Candida albicans 103 after 24 hrs by serial dilution method; format: functional
[19] = tested on: Candida albicans; assay: Ratio of fluconazole MIC to compound MIC for fluconazole-resistant Candida albicans 100 after 24 hrs by serial dilution method; format: functional
[20] = tested on: Candida albicans; assay: Ratio of fluconazole MIC to compound MIC for fluconazole-resistant Candida albicans J18 after 24 hrs by serial dilution method; format: functional
[21] = tested on: Candida albicans; assay: Antimicrobial activity against Candida albicans SC5314 infected in ICR mouse assessed as mean survival days at 1 mg/kg, po qd for 5 days starting 2 hrs post infection (reference value: 5.2 +/- 2.35 days starting 2 hrs post infection); format: functional
[22] = molecular target: Voltage-gated inwardly rectifying potassium channel KCNH2 (Homo sapiens, UniProt Q12809); assay: Inhibition of human ERG expressed in CHO cells by whole-cell patch clamp assay; format: cell-based
Chain of Voltage-gated inwardly rectifying potassium channel KCNH2 (Q12809 whole entry): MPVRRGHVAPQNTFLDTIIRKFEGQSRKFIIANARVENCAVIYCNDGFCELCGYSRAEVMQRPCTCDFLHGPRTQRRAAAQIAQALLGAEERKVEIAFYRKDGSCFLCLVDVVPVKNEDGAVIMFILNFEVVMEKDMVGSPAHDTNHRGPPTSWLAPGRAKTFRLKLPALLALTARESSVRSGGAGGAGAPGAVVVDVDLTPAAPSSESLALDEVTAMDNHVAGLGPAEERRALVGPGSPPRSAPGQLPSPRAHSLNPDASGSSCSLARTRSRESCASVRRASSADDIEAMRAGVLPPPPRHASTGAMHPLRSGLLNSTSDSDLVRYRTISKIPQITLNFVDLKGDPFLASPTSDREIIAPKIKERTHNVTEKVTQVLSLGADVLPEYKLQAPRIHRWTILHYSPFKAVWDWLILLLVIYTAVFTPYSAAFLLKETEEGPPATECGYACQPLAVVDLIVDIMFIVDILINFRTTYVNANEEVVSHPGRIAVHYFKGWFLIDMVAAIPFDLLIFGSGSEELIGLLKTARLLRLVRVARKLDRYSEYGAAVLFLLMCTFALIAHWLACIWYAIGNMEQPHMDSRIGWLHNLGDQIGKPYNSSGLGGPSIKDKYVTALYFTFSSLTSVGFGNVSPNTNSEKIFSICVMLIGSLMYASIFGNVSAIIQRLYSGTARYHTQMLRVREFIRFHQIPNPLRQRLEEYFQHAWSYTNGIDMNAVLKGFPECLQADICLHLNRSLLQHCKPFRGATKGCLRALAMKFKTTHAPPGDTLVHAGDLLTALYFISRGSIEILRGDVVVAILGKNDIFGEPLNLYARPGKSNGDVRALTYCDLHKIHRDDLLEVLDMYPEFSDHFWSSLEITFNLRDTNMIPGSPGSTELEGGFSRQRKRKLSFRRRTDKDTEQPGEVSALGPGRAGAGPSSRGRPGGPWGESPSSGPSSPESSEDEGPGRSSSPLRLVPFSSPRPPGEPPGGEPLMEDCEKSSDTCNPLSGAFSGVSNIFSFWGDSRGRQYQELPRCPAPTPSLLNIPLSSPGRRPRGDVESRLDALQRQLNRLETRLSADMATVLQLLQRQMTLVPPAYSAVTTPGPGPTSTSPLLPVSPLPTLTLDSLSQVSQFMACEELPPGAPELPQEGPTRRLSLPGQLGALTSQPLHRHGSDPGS

[23] = tested on: Candida albicans; assay: Antimicrobial activity against Candida albicans SC5314 infected in ICR mouse assessed as mean survival days at 0.32 mg/kg, po qd for 5 days starting 2 hrs post infection (reference value: 5.2 +/- 2.35 days starting 2 hrs post infection); format: functional
[24] = Aqueous solubility of the compound in hydrochloric acid solution at pH 1.2; format: physicochemical
Summary of the method: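 Excess solid was stirred for 3 h in pH 1.2 hydrochloric acid or pH 7.4 phosphate buffer, then filtered through 0.45 μm. Absorbance at the UV maximum was compared with a methanol standard, C′ = A′C/A, with values reported in mg/mL. Determined at 30 °C; mean ± SD, n = 3.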

[25] = tested on: Candida albicans; assay: Antimicrobial activity against Candida albicans SC5314 infected in ICR mouse assessed as mean survival days at 3.2 mg/kg, po qd for 5 days starting 2 hrs post infection (reference value: 5.2 +/- 2.35 days starting 2 hrs post infection); format: functional
[26] = tested on: Candida albicans; assay: Antimicrobial activity against Candida albicans SC5314 infected in ICR mouse assessed as mean survival days at 10 mg/kg, po qd for 5 days starting 2 hrs post infection (reference value: 5.2 +/- 2.35 days starting 2 hrs post infection); format: functional
[27] = tested on: Candida albicans; assay: Antimicrobial activity against fluconazole-resistant Candida albicans 103 infected in ICR mouse assessed as mean survival days at 0.32 mg/kg, po qd for 5 days starting 2 hrs post infection (reference value: 1.5 +/- 0.53 days); format: functional
[28] = tested on: Candida albicans; assay: Antimicrobial activity against fluconazole-resistant Candida albicans 103 infected in ICR mouse assessed as mean survival days at 1 mg/kg, po qd for 5 days starting 2 hrs post infection (reference value: 1.5 +/- 0.53 days); format: functional
[29] = tested on: Candida albicans; assay: Antimicrobial activity against fluconazole-resistant Candida albicans 103 infected in ICR mouse assessed as mean survival days at 3.2 mg/kg, po qd for 5 days starting 2 hrs post infection (reference value: 1.5 +/- 0.53 days); format: functional
[30] = tested on: Candida albicans; assay: Antimicrobial activity against fluconazole-resistant Candida albicans 103 infected in ICR mouse assessed as mean survival days at 10 mg/kg, po qd for 5 days starting 2 hrs post infection (reference value: 1.5 +/- 0.53 days); format: functional
[31] = Cmax in Sprague-Dawley rat at 10 mg/kg, po; format: ADME, organism-based; set-up: dose 10 mg/kg, route oral; details: in vivo
Summary of the method: (§3)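 Male Sprague−Dawley rats (200−250 g), seven per group, dosed orally at 10 mg/kg or intravenously at 3 or 5 mg/kg in 5% DMSO + 5% Tween 80 in 90% saline. Serial retrobulbar blood samples were quantified by LC-MS. Parameters were derived from mean plasma concentrations by noncompartmental analysis. For the disulfate salt, values are based on the active free base measured.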

[32] = Tmax in Sprague-Dawley rat at 10 mg/kg, po; format: ADME, organism-based; set-up: dose 10 mg/kg, route oral; details: in vivo; summary of the method: as §3
[33] = Half life in Sprague-Dawley rat at 10 mg/kg, po; format: ADME, organism-based; set-up: dose 10 mg/kg, route oral; details: in vivo; summary of the method: as §3
[34] = AUC (0 to infinity) in Sprague-Dawley rat at 10 mg/kg, po; format: ADME, organism-based; set-up: time infinity, dose 10 mg/kg, route oral; details: plasma; summary of the method: as §3
[35] = Intrinsic clearance in Sprague-Dawley rat liver microsomes assessed per mg protein at 0.1 uM by LC/MS/MS analysis; format: ADME
Summary of the method: (§4)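 Male Sprague−Dawley rat liver microsomes (0.33 mg/mL protein) in 0.1 M Tris-HCl pH 7.4 with 5 mM MgCl₂ and 1 mM NADPH. Compound at a final 0.1 μM (0.01% DMSO, 0.005% BSA), incubated at 37 °C. Samples taken at 0, 7, 17, 30 and 60 min were quenched in methanol, and parent compound was measured by LC/MS/MS. t1/2 and Clint were then calculated.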

[36] = Oral bioavailability in Sprague-Dawley rat at 10 mg/kg; format: ADME, organism-based; details: in vivo; summary of the method: as §3
[37] = Elimination half life in Sprague-Dawley rat liver microsomes at 0.1 uM by LC/MS/MS analysis; format: ADME; details: read-out: beta t1/2; summary of the method: as §4
[38] = Half life in Sprague-Dawley rat at 3 mg/kg, iv; format: ADME, organism-based; set-up: dose 3 mg/kg, route intravenous; details: in vivo; summary of the method: as §3
[39] = AUC (0 to infinity) in Sprague-Dawley rat at 3 mg/kg, iv; format: ADME, organism-based; set-up: time infinity, dose 3 mg/kg, route intravenous; details: plasma; summary of the method: as §3
[40] = Clearance in Sprague-Dawley rat at 3 mg/kg, iv; format: ADME, organism-based; set-up: dose 3 mg/kg, route intravenous; details: in vivo; summary of the method: as §3

`C[C@@H](N1CCn2cc(-c3ccccc3)nc2C1)[C@](O)(Cn1cncn1)c1ccc(F)cc1F` gave an MIC [1] of 0.0625 µg/mL (≈ 0.139 µM), an MIC [2] of 0.0625 µg/mL (≈ 0.139 µM) and an MIC [3] of 0.0625 µg/mL (≈ 0.139 µM). It also gave an MIC [4] of 0.0312 µg/mL (≈ 0.0694 µM), an MIC [5] of 0.0312 µg/mL (≈ 0.0694 µM) and an MIC [6] of 16 µg/mL (≈ 35.5 µM). The MIC [7] was > 32 µg/mL, the MIC [8] was > 32 µg/mL and the MIC [9] was > 32 µg/mL. The MIC [10] was 0.5 µg/mL (≈ 1.11 µM), the MIC [11] was 0.125 µg/mL (≈ 0.277 µM) and the Ratio [12] was 2. It also gave a Ratio [13] of 2, a Ratio [14] of 2 and a Ratio [15] of 2. For the same compound, the Ratio [16] was 2, the Ratio [17] was 2 and the Ratio [18] was 16. For the same compound, the Ratio [19] was 16 and the Ratio [20] was 16.

With `C[C@@H](N1CCn2nc(-c3ccc(C#N)nc3)nc2C1)[C@](O)(Cn1cncn1)c1ccc(F)cc1F` the Survival [21] was 12.3 days, the MIC [1] was 0.0156 µg/mL (≈ 0.0327 µM) and the MIC [2] was 0.0156 µg/mL (≈ 0.0327 µM). The MIC [3] was 0.0156 µg/mL (≈ 0.0327 µM), the MIC [4] was 0.0078 µg/mL (≈ 0.0163 µM) and the MIC [5] was 0.0078 µg/mL (≈ 0.0163 µM). The MIC [6] was 1 µg/mL (≈ 2.09 µM), the MIC [7] was 8 µg/mL (≈ 16.8 µM) and the MIC [8] was > 16 µg/mL. For the same compound, the MIC [9] was > 16 µg/mL, the MIC [10] was 0.0625 µg/mL (≈ 0.131 µM) and the MIC [11] was ≤ 0.0312 µg/mL. For the same compound, the IC50 [22] was > 40 µM, the Survival [23] was 8 days and the solubility [24] was 44 µg/mL (≈ 92.2 µM). The Survival [25] was 14.1 days, the Survival [26] was 18.1 days and the Survival [27] was 1.7 days. For the same compound, the Survival [28] was 2 days, the Survival [29] was 3.6 days and the Survival [30] was 8.3 days. It also gave a Cmax [31] of 1420 ng/mL, a Tmax [32] of 1.75 h and a half-life [33] of 3.63 h. It also gave an AUC(0-inf) [34] of 7910 ng·h/mL, a microsomal CLint at 0.1 µM [35] of 5 µL/min/mg and a bioavailability [36] of 105%. The half-life at 0.1 µM [37] was 7.17 h, the half-life [38] was 1.2 h and the AUC(0-inf) [39] was 2240 ng·h/mL. It also gave a clearance [40] of 22.7 mL/min/kg.
